Laboratory results reported in PMC12145421 (NPJ Science of Food, 2025).
Values after ≈ are worked out from the molar mass of the structure shown.

Key:
[1] = Solubility studies of CoQ10 in water by HPLC; format: physicochemical
Procedure, shortened: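 The powder was mixed with an equal volume of water to give a supersaturated solution. It was shaken at 200 rpm in a 25 °C water bath for 24 h. CoQ10 was measured by HPLC on a C8 column at 45 °C with methanol at 1 mL/min, against a 0.05–25 μg/mL standard curve. Triplicate independent experiments; mean ± SD.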

[2] = In vivo bioavailability study, plasma CoQ10 after oral administration to rats; conditions: male, SD, rat, 15 mg/kg
Procedure, shortened: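 Six-week-old SPF male rats (180–200 g), acclimatised ≥3 days at 23–25 °C with a 12 h light/dark cycle, n = 5 per group, fasted 12 h. Oral 15 mg/kg dose in 0.5% (w/v) sodium CMC. Tail-vein blood at 0, 0.5, 1, 2, 4, 8, 12 and 24 h. Plasma extracted with n-propanol and assayed by HPLC against a 0–3000 ng/mL plasma standard curve. Non-compartmental model; AUC by linear trapezoid.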

COC1=C(OC)C(=O)C(C/C=C(\C)CC/C=C(\C)CC/C=C(\C)CC/C=C(\C)CC/C=C(\C)CC/C=C(\C)CC/C=C(\C)CC/C=C(\C)CC/C=C(\C)CCC=C(C)C)=C(C)C1=O [CoQ10, Coenzyme Q10]
solubility at 24 h [1]: 2.3 µg/mL (≈ 2.66 µM)
AUC(0-t) [2]: 196 ± 96.9 ng·h/mL
Cmax [2]: 50.3 ± 5.7 ng/mL
Tmax ([2]; Tmax, rats, oral, n = 5, plasma CoQ10): ~1 h
